As usually defined, the apparent Kd is the concentration giving half-maximal binding under the conditions of the assay.

The subject of this series is MS2 coat protein. Kind of series: apparent Kd, MS2 coat protein; higher = weaker binding; RNA-MaP array; FMN 200 µM where present. The gist of the method:
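On Illumina sequencing-chip clusters, designs were transcribed by stalled E. coli RNA polymerase and titrated with SNAP-549-labelled MS2 coat protein (0.7 or 1.5 nM, doubling to 3 µM), without and then with constant ligand, in 100 mM Tris-HCl pH 7.5, 80 mM KCl, 4 mM MgCl2, BSA, DTT, yeast tRNA and Tween-20. Apparent Kd is the median of filtered per-cluster curve fits to green signal normalised to red-channel RNA signal and control-cluster median Fmax.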

Setting [1] is: designed as: OFF switch for flavin mononucleotide, no ligand.
Setting [2] is: ligand present: flavin mononucleotide, designed as: OFF switch for flavin mononucleotide.
[3] abbreviates: designed as: ON switch for flavin mononucleotide, no ligand.
The mark [4] stands for this setting: ligand present: flavin mononucleotide, designed as: ON switch for flavin mononucleotide.

With “GUCGUGUGAGGAUAUGAUUUUUCGGCGGGAUUGCGACUGCUUCAGAAGGCACAUGAGGAUCACCCAUGUAUGUC”, the “apparent Kd” value by setting is: under setting [1], 10.7 nM; under setting [2], 25.5 nM. For “CUCUUGUCAGGAUAUUAUGGACGAUAGCAGGGCUACGUCAGUGAGAAGGGACAUGAGGAUCACCCAUGUAAAAU”, in that order: 83.6 nM and 55.2 nM. Regarding “UUAUGAGCGAUAGGAUAUACUGAGAUUGAAUGGGUAGAAGGAUCGAUCGUGUGGAAGACAUGAGGAUCACCCAUGUUACGGGCC”, the “apparent Kd” value is 56 nM under setting [3] and 166 nM under setting [4].

“AAAAGCAGAGGAUAUACAUAAUUAUGACGAAAGUCAUAAAAACAUGAGGAUCACCCAUGUAGAAGGCUGCAAAA”: the “apparent Kd” value under setting [1] came out at 24.4 nM and the “apparent Kd” value under setting [2] came to 34.1 nM. On to “GGGCUGGUAACAGGAUAUCGUGCCUGGCCGGAUUACAUGAGGAUCACCCAUGUCGUUGGAACCAACGAGAAGGGUUGCCUCCCG”, for which the “apparent Kd” value runs as follows: under setting [3], 199 nM; under setting [4], 28.7 nM. Consider “AGGAGGUCAGGAUAUGCUGCUCGUCACUUGCGUGAUGAGUAGCAGAAGGGACAUGAGGAUCACCCAUGUAAAUA”, for which the “apparent Kd” value is, setting by setting: under setting [1], 48.7 nM; under setting [2], 86.7 nM. For the sequence “AGGACGGGUAAGAAGGCGUUCUCACAUGAGGAUCACCCAUGUCGAAGGAUGAGGAUAUUGGCCGAGGGUGGCGUUUUGUGACGA”, the “apparent Kd” value is, setting by setting: under setting [3], 30.9 nM; under setting [4], 9.35 nM. In the case of “CUUUUGUGAGGAUAUCAGUAGUAAAUUAAUAAAAUUACUACUGAGAAGGCACAUGAGGAUCACCCAUGUUCCUU”, the “apparent Kd” value by setting is: under setting [1], 14.5 nM; under setting [2], 29.5 nM. Taken in the same sequence, the figures for “AUCAGCUCGUCAGGAUAUACGUAAUGGUAAGAUCACAUGAGGAUCACCCAUGUAGAAGGGACGAGCUGAUAAGCACGAAAGUGC” were 192 nM and 676 nM.

In the case of “CGGCUCUCAGGAUAUACCUUGGGUGGCCAACUGUUUCGUUUACAUGAGGAUCACCCAUGUAGAAGGGAGGGCAA”, the “apparent Kd” value under setting [1] came to 53.8 nM and the “apparent Kd” value under setting [2] amounted to 33 nM. In the case of “AAUAAACUCACAGGAUAUAGCAGAGGUCGCGUGAACUUACAGACGACUAUGCUAGAAGGGUGACCACAUGAGGAUCACCCAUGU”, the “apparent Kd” value came out at 869 nM under setting [3] and 149 nM under setting [4]. In the case of “UUUUAGUCAGGAUAUACAUGAGGAUCACCCAUGUAAAAUUUUAAUUUAAUUUUAAGGUGUAGAAGGGACAUUAA”, the “apparent Kd” value by setting is: under setting [1], 27.6 nM; under setting [2], 29.4 nM. For “AAUAAACAUGAGGAUCACCCAUGUCAGGAUAUGCGUCUAUCCUUAUUGCAUAGAUACGGCAGAAGGGACUAAUG”, in that order: 31.9 nM and 56.9 nM. With “UUUUGGUCAGGAUAUUGUUAGUUUAGUUGUUUGUAUUAGUUCGAGAAGGGACAUGAGGAUCACCCAUGUGGUUU”, the “apparent Kd” value under setting [1] came out at 71.8 nM and the “apparent Kd” value under setting [2] came to 58.9 nM. As to “GCGAUAUUGUAAGGAUAUACUCUGUGAUGAAGAGUAGAAGGUACUUACAUGAGGAUCACCCAUGUUUAACGUGAUACUAAUCGC”, the “apparent Kd” value runs as follows: under setting [3], 541 nM; under setting [4], 210 nM. For the sequence “AAAUAGCUAGAGGAUAUCGGAUAGGAUUUACUACGAGAAGGUUAGACAUGAGGAUCACCCAUGUUCUGUUGGGA”, the “apparent Kd” value by setting is: under setting [1], 41.5 nM; under setting [2], 39.2 nM. Consider “AAUCGAUGAUCAGGAUAUGUGGAGCCUCUAAGCGAUGAGGCGUACAUGAGGAUCACCCAUGUGACACAGAAGGGAUACAUGCGG”, for which the “apparent Kd” value worked out at 60.7 nM under setting [3] and 8.43 nM under setting [4]. On to “GAUUUACAUGAGGAUCACCCAUGUGAGGAUAUUGGGCUAGCAGAGUGAAUUCGCUGUCCAAGAAGGUACUGGAA”, for which the “apparent Kd” value runs as follows: under setting [1], 32.6 nM; under setting [2], 32.5 nM. As to “UGGUACAUGGGAGGAUAUCAUGUACUUACAUGAGGAUCACCCAUGUCGAUGGAGACAUCGGAGAUUGAGAAGGCCCAUGUACCU”, the “apparent Kd” value is 1220 nM under setting [3] and 42.2 nM under setting [4]. Take “UAUAUAUAGUAAGGAUAUGUAUAUAUUUCAUAAACAGAAGGUACUGACAUGAGGAUCACCCAUGUUUUAGUGUGGGCAUGUAGA”: the “apparent Kd” value under setting [1] was determined as 60.1 nM and the “apparent Kd” value under setting [2] came to 83.8 nM.

For “UUCGUGCUGCUUUGCUGUACGAGUACAUGAGGAUCACCCAUGUAGGAUAUGGACAUGAGGAUCACCCAGAAGGAUAUGUGUUGC”, the “apparent Kd” value amounted to 113 nM under setting [1] and 141 nM under setting [2].

For “UCACAGUCAGGAUAUUCUGUGUAGGUUGCGCCUCAAGCACUGAAGAAGGGACAUGAGGAUCACCCAUGUUCCUC”, the “apparent Kd” value under setting [1] amounted to 15.5 nM and the “apparent Kd” value under setting [2] is 18.7 nM.

Take “AAUCAGCGGAACUUGACAUCCUUACAUGAGGAUCACCCAUGUCAGGAUAUAUGCUCUCGAGCUGCAUAGAAGGGACAUAGUGGG”: the “apparent Kd” value is, setting by setting: under setting [1], 37.7 nM; under setting [2], 56 nM. As for “AACUCGUCAGGAUAUGCGCGCAGUUACUACGCUUCGCAAUUGCAGAAGGGACAUGAGGAUCACCCAUGUAGGUC”, the “apparent Kd” value under setting [1] is 46.9 nM and the “apparent Kd” value under setting [2] came to 48 nM. As to “AAAUCUGCUGAGGAUAUGAUGACUGAGAGGUCAUCAGAAGGCGGUACAUGAGGAUCACCCAUGUCUAUGGGCAA”, the “apparent Kd” value was 310 nM under setting [1] and 659 nM under setting [2].

As for “AAUAAACACACAGGAUAUAGCAUCGUCGUUGCGAACUUAGCGACGACGAUGCUAGAAGGGUGAACACAUGAGGAUCACCCAUGU”, under setting [4], the “apparent Kd” value was found to be 38.4 nM. Turning to “GGUAUCUCCAGUGAGGAUAUGCGGCGUAGAACAUGAGGAUCACCCAUGUCCUUCGAAUGGGUUACGCAGAAGGCACUACGGUACC”, the “apparent Kd” value stood at 36.6 nM under setting [3] and 16.6 nM under setting [4]. Take “AUAAUGAGAGGAUAUACAUGAGGAUCACCCAUGUUAUUAUCACGGCGAGCUCCAUUACGUAGAAGGCUCAUUUA”: the “apparent Kd” value turned out to be 16.5 nM under setting [1] and 44.7 nM under setting [2].

With “CCCUCGGCGUGUAGAUACAUACAUGAGGAUCACCCAUGUGAGAAGGAUAUGCACGCGUGCUGCCGGCAGAAGGUCUAGAUGGUG”, the “apparent Kd” value was 25.4 nM under setting [1] and 29.8 nM under setting [2]. Taken in the same sequence, the figures for “GGUACUCAAAGAGUACAAGGUCGAACAUGAGGAUCACCCAUGUAGGAUAUGCUAAGCAAGAAGUAGCAGAAGGACAUGUGCAGC” were 17.7 nM and 59.5 nM. For “UGUCGGAGCAGAGGAUAUUACAUGAGGAUCACCCAUGUAUGAACCAAUAGCUGGGAACAGCAAUGUAAGAAGGCUGCUCCGACA”, in that order: 18.6 nM and 201 nM. Taken in the same sequence, the figures for “GGUGCGUAUGUGAGGAUAUGCUGGUCCUUGGCUCGGCAGAAGGCACAUGAGGAUCACCCAUGUGGUGUCGUACA” were 112 nM and 50.9 nM.

For “CCCUCGUAGUAGAAGGGCGGCCGAAAUCUGCACGCAGGAUAUACAUGAGGAUCACCCAUGUACUGAGCUGAAGAGCACUUGGAA”, the “apparent Kd” value under setting [1] was found to be 15.1 nM and the “apparent Kd” value under setting [2] worked out at 14.5 nM. For “AAUAAACUCACAGGAUAUAGCAUAGGUCGCCUGAACUUACAGGCGACUAUGCUAGAAGGGUGACCACAUGAGGAUCACCCAUGU”, the “apparent Kd” value came to 847 nM under setting [3] and 168 nM under setting [4]. For “GCCAACUUAUGAGGAUAUGGCACCUUAUUGGUGCCAGAAGGCAUGUCUCUUGACAUGAGGAUCACCCAUGUAUUAUAGUUGGCA”, in that order: 421 nM and 158 nM. Take “UUGUUAGGGAGAGGAUAUUGACAUGAGGAUCACCCAUGUAUUUGGGAGUGUUUACUGAAUUCUCACGAGAAGGCUUACAAAUUU”: the “apparent Kd” value was 584 nM under setting [1] and 534 nM under setting [2]. Taken in the same sequence, the figures for “GUCAAGUGAGGAUAUGAUUGUACAACAGACUAACAUCUACAUCAGAAGGCACAUGAGGAUCACCCAUGUUUGUC” were 17.7 nM and 15.8 nM.

For “AGAAAACAGGAGAAGGGCCCACGUGAACCUCCAUAUCUGCGAAACAUGAGGAUCACCCAUGUGAGGCAGGAUAUCCAAUUACUU”, the “apparent Kd” value under setting [1] amounted to 9.32 nM and the “apparent Kd” value under setting [2] is 38.7 nM. As to “CCUCCCUGAGGAUAUCCACCCUCAUACAUGAGGAUCACCCAUGUUCAACCCUGGGUUCCCGGAGAAGGCAGUUUUC”, the “apparent Kd” value was determined as 97.2 nM under setting [1] and 102 nM under setting [2]. For “UAGAUGGGAGGAUAUGCAUAGAUACAGAUUCGUGUAGUGCUACAUGAGGAUCACCCAUGUAGAAGGCCCGUCUU”, in that order: 14.8 nM and 37.6 nM. On to “AUUAAUUAAUUAAUACAUGAGGAUCACCCAUGUAAUAAGAUCAAGGAUAUCAGCUCGAAUAGAGCUGAGAAGGUGAUCACAUGU”, for which the “apparent Kd” value runs as follows: under setting [3], 555 nM; under setting [4], 226 nM. Regarding “AUGACAUGCAGAGCGCAACGGCGUACAUGAGGAUCACCCAUGUAGGAUAUACUACACAAAGUGUAGUAGAAGGACAUGCGACUG”, the “apparent Kd” value reads like this: under setting [1], 18.6 nM; under setting [2], 21.3 nM. With “AAUUAAUUGUAGAAGGUACUUAAUUAUGAUAUGUAAGGAUAUACGAUAUUAUAACGACAUGUAUGACAUGAGGAUCACCCAUGU”, the “apparent Kd” value is, setting by setting: under setting [3], 11.2 nM; under setting [4], 8.4 nM.

“AUGAAAGUAACACAGGAUAUCCAGGAUACAACAUGAGGAUCACCCAUGUACAUACGAACGUAUAAGGAGAAGGGUGGAUGAUCUUC”: the “apparent Kd” value was 215 nM under setting [3] and 264 nM under setting [4]. Turning to “UCAGGCUUCGAGAAGGACAUGAGGAUCACCCAUGUGCGUGUGAAGCAGCCGUGAGGCUGCAUCAUGUAGGAUAUCGGAGUCUGC”, the “apparent Kd” value under setting [1] turned out to be 82 nM and the “apparent Kd” value under setting [2] is 418 nM. Take “AUUGUUAAGUUAGGAUAUAGUAAAAUGAUUUAGUUAGAAGGAGCUCACAUGAGGAUCACCCAUGUAAGAGGAUCACCCAUGUAU”: the “apparent Kd” value under setting [1] was found to be 24.9 nM and the “apparent Kd” value under setting [2] amounted to 18.3 nM. As for “AGUGUCGGCACAGGAUAUGAGAUGCCGGCAGACAUGAGGAUCACCCAUGUAAGCGAACCGGGCAGUCAGAAGGGUGAUCGACGA”, the “apparent Kd” value reads like this: under setting [3], 161 nM; under setting [4], 29.7 nM. Take “AUCAGCUCGUCAGGAUAUACGUCACUGCGUCAGCAGUGUGGUUAGAUCACAUGAGGAUCACCCAUGUAGAAGGGACGAGCUGAU”: the “apparent Kd” value reads like this: under setting [1], 23.4 nM; under setting [2], 458 nM.

The values above are taken from the EternaBench riboswitch data.
